The subject of data set [1] is HepG2. The experiment in a line: Cell cycle arrest in human HepG2 cells assessed as accumulation at G0/G1 phase at 30 uM after 12 hrs by propidium iodide staining-based FACS flow cytometric analysis (reference value: 22.94%). The class given is functional. On the technique in general: Flow cytometry measures light scatter and fluorescence of single cells or particles in a stream.

A short description of data set [2]: Antioxidant activity assessed as galvinoxyl free radical scavenging activity at 100 uM relative to control. The class given is functional.
Data set [3] has as its system HepG2. In words: Ratio of curcumin IC50 to compound IC50 for human HepG2 cells. The class given is functional.
Data set [4] can be described thus: Antioxidant activity assessed as galvinoxyl free radical scavenging activity at 1 uM relative to control. The class given is functional.
Data set [5] deals with Radical scavenging activity. The experiment in a line: Antioxidant activity assessed as DPPH free radical scavenging activity at 1 uM relative to control. The class given is functional. (Loss of DPPH colour is used to gauge radical scavenging.)
Data set [6] in a line: Antioxidant activity assessed as galvinoxyl free radical scavenging activity at 10 uM relative to control. The class given is functional.
Data set [7] deals with SGC-7901. The experiment in a line: Cytotoxicity against human SGC7901 cells assessed as growth inhibition after 72 hrs by MTT assay. The class given is functional, cell-based. Conditions: SGC-7901, 72 h. (In general: Formazan colour is commonly taken as a measure of viable cells.)
The test system of data set [8] is Radical scavenging activity. The experiment in a line: Antioxidant activity assessed as DPPH free radical scavenging activity. The format is functional.
The test system of data set [9] is HepG2. In words: Cell cycle arrest in human HepG2 cells assessed as accumulation at G2/M phase at 30 uM after 12 hrs by propidium iodide staining-based FACS flow cytometric analysis (reference value: 33.98%). The format is functional.
Data set [10] has as its system Radical scavenging activity. The experiment in a line: Antioxidant activity assessed as DPPH free radical scavenging activity at 10 uM relative to control. The format is functional.
The subject of data set [11] is A549. In words: Cytotoxicity against human A549 cells assessed as growth inhibition after 72 hrs by MTT assay. The format is functional, cell-based. The conditions noted are these: A549, 72 h.
Data set [12] can be described thus: Antioxidant activity assessed as galvinoxyl free radical scavenging activity. The format is functional.
The nature of data set [13]: Stability of the compound in phosphate-buffered solution assessed as drug degradation under daylight condition at […] measured within 120 mins by UV-vis absorption spectroscopic analysis in absence of FBS. The format is physicochemical. The conditions noted are these: buffer, 2 h. In short, it runs like this: (§1)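 Absorbance at 410 nm followed over time in phosphate-buffered solution (pH 7.4) under daylight, without or with 0.1% FBS; stability expressed as A/A0 relative to the 0 min reading.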

A short description of data set [14]: Stability of the compound in phosphate-buffered solution assessed as drug degradation under daylight condition at […] measured within 120 mins by UV-vis absorption spectroscopic analysis in presence of FBS. The format is physicochemical. Conditions: buffer, 2 h. In short, it runs like this:
as §1

The subject of data set [15] is Radical scavenging activity. In words: Antioxidant activity assessed as DPPH free radical scavenging activity at 100 uM relative to control. The class given is functional.
Data set [16] concerns HCT-116. The experiment in a line: Cytotoxicity against human HCT116 cells assessed as growth inhibition after 72 hrs by MTT assay. The class given is functional, cell-based. Conditions: HCT-116, 72 h.
The subject of data set [17] is HCT-116. In words: Ratio of curcumin IC50 to compound IC50 for human HCT116 cells. The class given is functional.
The test system of data set [18] is HepG2. The experiment in a line: Cytotoxicity against human HepG2 cells assessed as growth inhibition after 72 hrs by MTT assay. The format is functional, cell-based. Conditions: HepG2, 72 h.
Data set [19] relates to Radical scavenging activity. In words: Antioxidant activity assessed as DPPH free radical scavenging activity at 2 uM relative to control. The class given is functional.
In data set [20] the test system is HepG2. The experiment in a line: Cell cycle arrest in human HepG2 cells assessed as accumulation at S phase at 30 uM after 12 hrs by propidium iodide staining-based FACS flow cytometric analysis (reference value: 22.47%). The class given is functional.
Data set [21] concerns Radical scavenging activity. The experiment in a line: Antioxidant activity assessed as DPPH free radical scavenging activity at 20 uM relative to control. The class given is functional.
Data set [22] in a line: Antioxidant activity assessed as galvinoxyl free radical scavenging activity at 2 uM relative to control. The class given is functional.
Data set [23] can be described thus: Antioxidant activity assessed as galvinoxyl free radical scavenging activity at 20 uM relative to control. The format is functional.
A short description of data set [24]: Aqueous solubility of the compound by UV-vis absorption spectroscopic analysis. The class given is physicochemical.

Take `COc1cc(/C=C/C(=O)CC(=O)/C=C/c2ccc(O)c(CN(C)C)c2)ccc1O`: the Activity stood at 29.4% in data set [1]; 51.9% in [2]; 0% in [4]; 1.1% in data set [5]; 16.5% in data set [6]; 24.97% in [9]. Moreover, the Activity turned out to be 23.4% in data set [10]; 91.2% in data set [15]; 5% in [19]; 45.63% in [20]; 51.7% in data set [21]; 3.1% in data set [22]. Further, the Activity in data set [23] came to 37.8%. Also, the “Ratio IC50” value in data set [3] and in [17] was more than 10 in each case. The IC50 – broadly, the concentration that gives 50% inhibition – in data set [7] stood at 23.5 µM; in data set [8], 18.6 µM; in data set [11] it was 20.2 µM; in data set [12], 66.6 µM; in [16], 3.7 µM; in [18], 5.2 µM. Also, the Stability result in data set [13] and in [14] was “Unstable” in each case.

In the case of `COc1cc(/C=C2\CC/C(=C\c3cc(CN(C)C)c(O)c(OC)c3)C2=O)cc(CN(C)C)c1O`, the Activity came to 58.6% in data set [2]; 8.6% in data set [4]; 38.6% in data set [5]; 35.3% in data set [6]; 50.9% in data set [10]; 88.6% in data set [15]. For the same compound, the Activity in data set [19] was 47.9%; in [21], 82%; in [22], 12.8%; in [23] it was 48%. Besides, the IC50 is 1.8 µM in data set [8], 56.3 µM in data set [12], 24.4 µM in [16] and 46.2 µM in data set [18].

For `CN(C)Cc1cc(/C=C/C(=O)/C=C/c2ccc(O)c(CN(C)C)c2)ccc1O.Cl.Cl`, the concentration in solution in [24] (solubility) was 368 mg/mL.

Take `COc1cc(/C=C/C(=O)CC(=O)/C=C/c2ccc(O)c(C[N+](C)(C)C)c2)ccc1O`: the half-maximal inhibitory concentration (IC50) in [7] is 321 µM; in data set [18], 126 µM.

`COc1cc(/C=C2\CCC/C(=C\c3cc(CN(C)C)c(O)c(OC)c3)C2=O)cc(CN(C)C)c1O`: the Activity worked out at 58.9% in data set [2]; 8.3% in data set [4]; 24.7% in data set [5]; 38.9% in data set [6]; 55% in data set [10]; 86.3% in data set [15]. For the same compound, the Activity came to 40.1% in [19], 82.8% in [21], 21.1% in [22] and 52.9% in [23]. In addition, the IC50 in data set [7] came to 25.8 µM; in data set [8], 4.8 µM; in [11], 51.8 µM; in [12], 16.3 µM; in data set [16], 65.9 µM; in data set [18] it was 24.3 µM. The Stability result in data set [13] and in [14] was “Stable” each time.

For the compound `CN(C)Cc1cc(/C=C2\CC/C(=C\c3ccc(O)c(CN(C)C)c3)C2=O)ccc1O`, the Activity was 71.8% in data set [2]; 3.8% in data set [4]; 24.8% in data set [5]; 30.6% in [6]; 67.4% in data set [10]; 90.4% in data set [15]. The Activity in [19] stood at 54%; in data set [21] it was 86.8%; in [22] it was 13.3%; in data set [23], 46.8%. Moreover, the IC50 came to 57.3 µM in [7]; 2.3 µM in data set [8]; 78.1 µM in [11]; 45 µM in [12]; 142 µM in data set [16]; 43.6 µM in [18].

For `CN(C)Cc1cc(/C=C2\CCC/C(=C\c3cc(CN(C)C)c(O)c(CN(C)C)c3)C2=O)ccc1O`, the Activity in [2] came out at 52.3%; in data set [4], 13.4%; in data set [5], 25.9%; in [6], 36.5%; in data set [10] it was 66.6%; in [15], 90.3%. Also, the Activity in data set [19] came to 54.5%; in data set [21] it was 85.7%; in [22], 21.3%; in data set [23], 38.7%. The IC50 came to 45.3 µM in [7]; 2 µM in data set [8]; 35.5 µM in data set [11]; 65.9 µM in [12]; 64.7 µM in data set [16]; 49.5 µM in data set [18].

Turning to `CN(C)Cc1cc(/C=C2\CCC/C(=C\c3ccc(O)c(CN(C)C)c3)C2=O)ccc1O`, the Stability entry in data set [13] and in data set [14] was “Stable” in each case.

Take `COc1cc(/C=C/C(=O)CC(=O)/C=C/c2ccc(O)c(OC)c2)ccc1O` [CURCUMIN]: the Activity was found to be 20.46% in data set [1]; 45% in [2]; 4.6% in [4]; 0.3% in [5]; 13.7% in data set [6]; 50.2% in data set [9]. Also, the Activity in data set [10] came to 23.1%; in data set [15], 87.2%; in data set [19], 2.4%; in [20], 29.33%; in data set [21], 42%; in data set [22] it was 5.8%. Moreover, the Activity in data set [23] came out at 22.2%. The 50% inhibitory concentration (IC50) in data set [7] is 29 µM; in [8] it was 26.5 µM; in data set [11], 32.2 µM; in [12] it was more than 100 µM; in [16] it was 41.5 µM; in data set [18], 78.7 µM.

In the case of `CN(C)Cc1cc(/C=C2\CCC/C(=C\c3ccc(O)c(CN(C)C)c3)C2=O)ccc1O.Cl.Cl`, the concentration in solution in data set [24] (solubility) was 303 mg/mL.

The values above are taken from ChEMBL document CHEMBL2390868, “Design and synthesis of dimethylaminomethyl-substituted curcumin derivatives/analogues: potent antitumor and antioxidant activity, improved stability and aqueous solubility compared with curcumin” (Bioorg Med Chem Lett, 2013).
